# In the library only some 2.2% were active in any assay of this set; here they are far more common.
# Scp1 inh: Scp-1 phosphatase inhibitors, primary screen, biochemical, colorimetric, uHTS | inhibition, % at 20 µM | Recombinant Scp1, phosphopeptide, malachite green phosphate absorbance | hit rate 0.88% among 340,000 | AID 493091, 2011;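 active = inhibition above about 50% at 20 µM, limit read from the data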;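 also: plate controls were DMSO wells with enzyme for no effect and wells lacking enzyme for full effect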
#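 Material: truncated SCP-1 phosphatase (76-261aa) / Buffer or medium: 50 mM Tris acetate pH 5.5, 0.005% Tween-20, 10 mM MgCl2 / Compound dosing: one concentration, 20 µM, with 1.0% DMSO / Incubation: 45 min room-temperature reaction, 5 min colour, 30 min stabiliser / Detection: colorimetric free-phosphate detection, absorbance 630 nm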
# DNMT1 block: human DNMT1 methyltransferase inhibitors, primary screen, biochemical, molecular beacon, fluorescence, HinP1I cleavage, uHTS. DNA (cytosine-5)-methyltransferase 1 (Homo sapiens), P26358. inhibition (reported as % activation of signal), % at 10 µM. hit rate 0.83% among 360,000. AID 588458, 2011; in the data active = inhibition above about 50%
# GRK2 inh: compounds blocking aptamer binding on GRK2 – biochemical, human GRK2, bead flow cytometry, HTS, primary screen | Beta-adrenergic receptor kinase 1 (Homo sapiens), P25098 | FAM-aptamer displacement from GRK2 | inhibition of aptamer binding, % at 10 µM | hit rate 0.59% among 330,000 | AID 488847, 2010;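 active = inhibition of aptamer binding above 40%, roughly 3 SD of noise, on plates passing a quality check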;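 also: median bead fluorescence of bound FAM aptamer so fluorescent compounds give negative values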
# Target sequence (P25098 whole entry, looked up): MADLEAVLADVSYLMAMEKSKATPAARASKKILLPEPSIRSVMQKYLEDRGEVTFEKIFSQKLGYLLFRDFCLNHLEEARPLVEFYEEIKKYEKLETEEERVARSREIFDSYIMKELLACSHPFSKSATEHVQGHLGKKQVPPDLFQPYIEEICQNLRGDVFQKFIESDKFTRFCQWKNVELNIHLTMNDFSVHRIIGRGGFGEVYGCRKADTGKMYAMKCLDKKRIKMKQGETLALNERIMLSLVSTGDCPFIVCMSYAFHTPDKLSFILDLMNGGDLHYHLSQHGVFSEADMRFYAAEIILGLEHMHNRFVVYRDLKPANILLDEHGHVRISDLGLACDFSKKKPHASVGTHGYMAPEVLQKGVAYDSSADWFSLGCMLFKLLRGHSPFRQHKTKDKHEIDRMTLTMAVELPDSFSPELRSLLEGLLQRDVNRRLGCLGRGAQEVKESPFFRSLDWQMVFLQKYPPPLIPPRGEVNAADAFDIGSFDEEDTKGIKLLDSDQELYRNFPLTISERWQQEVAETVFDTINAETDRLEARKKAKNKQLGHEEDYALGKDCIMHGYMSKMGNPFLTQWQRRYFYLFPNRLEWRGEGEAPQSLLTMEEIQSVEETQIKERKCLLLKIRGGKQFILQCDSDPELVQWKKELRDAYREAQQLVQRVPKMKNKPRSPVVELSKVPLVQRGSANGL
# STEP block: STEP phosphatase inhibitors, primary screen, biochemical, fluorescence intensity, uHTS. AID 588621, 2011. Tyrosine-protein phosphatase non-receptor type 5 (Homo sapiens), P54829. recombinant STEP, OMFP fluorogenic substrate. inhibition, % at 20 µM. hit rate 0.25% among 360,000;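 active = inhibition at 20 µM, scaled per plate between control wells, above about 37%, limit read from the data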;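 also: 0% = DMSO with enzyme and substrate and 100% = substrate only without enzyme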
#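 material = STEP tyrosine phosphatase | reagent = fluorogenic phosphatase substrate OMFP at 25 µM final | doses = single compound dose of 20 µM, 1% DMSO final | schedule = 20 min reaction, room temperature, in the dark | measured by = fluorescence, 480/540 nm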
# LMPTP inh: LMPTP phosphatase inhibitors, primary screen, biochemical, fluorescence intensity, uHTS | recombinant LMPTP-A, OMFP fluorogenic substrate | inhibition, % at 20 µM | hit rate 0.22% among 360,000 | Low molecular weight phosphotyrosine protein phosphatase (Homo sapiens), P24666;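 active = compounds that cut the enzyme signal by at least half of the control window in the single-dose screen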;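 also: plate controls were DMSO wells with enzyme plus substrate for no effect and substrate without enzyme for full effect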
#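 test system = LMPTP-A | amount = 0.625 nM LMPTP-A final | reagent = fluorogenic phosphatase substrate OMFP at 400 µM final | incubation = 50 min at room temperature | benchmarks = no-enzyme low control, uninhibited high control | medium = Bis-Tris pH 6.0, DTT, detergent | signal = fluorescence intensity of OMFP turnover product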
# SUMO1-SIM PPI: modulators of SUMO1 protein-protein interactions, primary screen, biochemical, uHTS. hit rate 0.33% among 360,000. inhibition, % at 20 µM. SUMO1 binding to a labelled peptide, TR-FRET, 1 h; in the data active = inhibition above about 37%
# Target sequence (P63165 whole entry, looked up): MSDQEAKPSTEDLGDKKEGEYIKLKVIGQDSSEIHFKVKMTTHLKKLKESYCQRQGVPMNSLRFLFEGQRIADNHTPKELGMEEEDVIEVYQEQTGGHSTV
# GRK2 CP1: GRK2 aptamer-displacing inhibitors, retest, confirmation, biochemical, cherry pick 1, bead flow cytometry; shares compounds with GRK2 inh; bead-bound GRK2, FAM-aptamer displacement; aptamer displacement, % at 10 µM; hit rate 4% among 2,000; AID 504451, 2011;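 active = aptamer displacement above 40%, near three times the noise of non-fluorescent compounds, on plates passing quality checks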;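 also: negative values mostly reflect intrinsic compound fluorescence rather than true enhancement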
# Aptamer quench 1: quenches fluorescent RNA aptamer, GRK2 hit artifact | shares compounds with GRK2 inh | Fluorescent RNA aptamer beads, quenching, flow cytometry; hits give high values | fluorescence change (kMESF span), kMESF (no concentration beside the values) | 110 tested, under 10 active;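 active = compounds whose bead fluorescence drops by more than 37 kMESF across the dose range, marking them as dye quenchers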
# FAM quench CP1: aptamer fluorescence quenching in GRK2 counter-screen. shares compounds with GRK2 inh. Carboxyfluorescein RNA aptamer on beads, flow cytometry quenching; hits give low values. fluorescence response (% of DMSO), % at 10 µM. 2,000 tested, under 10 active. AID 504580;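 active = compounds that quench the bead-bound fluorescent RNA probe, cutting fluorescence to under half of the solvent control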;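 also: counterscreen run without GRK2 so only probe quenching by compound is measured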
# GRK2 CP2: GRK2 aptamer-displacing inhibitors, hit retest, confirmation, biochemical, cherry pick 2, bead flow cytometry; shares compounds with GRK2 inh; bead-bound GRK2, FAM-aptamer displacement; inhibition of aptamer binding, % at 10 µM; 360 tested, under 10 active;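 active = inhibition of aptamer binding above 40%, about triple the noise seen with nonglowing compounds, on plates passing quality control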;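 also: negative values mostly come from compounds that fluoresce themselves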
# FAM quench CP2: quenches fluorescent RNA aptamer, GRK2 hit artifact; shares compounds with GRK2 inh; carboxyfluorescein RNA aptamer beads, flow cytometry quenching; hits give low values; fluorescence response vs DMSO, % at 10 µM; 360 tested, under 10 active; AID 588494;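 active = response vs DMSO under 50%, meaning signal dropped by over half, treated as fluorescence quencher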;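 also: labelled aptamer on streptavidin beads without GRK2 as a quench counter-screen; 100% = bead fluorescence of DMSO wells and lower means quenching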
# * = called active by the depositor; i = inactive; . = no result shown.
SMILES,Scp1 inh,DNMT1 block,GRK2 inh,STEP block,LMPTP inh,SUMO1-SIM PPI,GRK2 CP1,FAM quench CP1,others
CC(C)CNc1c2c(nc3ccccc13)CCC2,-2.8,1.6,0.0,-0.3,24.6,39.3*,.,.,GRK2 CP2=10.6;FAM quench CP2=101.0
CC1(CCCc2ccc(N(CCCl)CCCl)cc2)NC(=O)NC1=O (configuration not stated),.,2.1,.,-1.5,-0.5,7.7,.,.,
CC(C)(OOC1(c2ccccc2)NC(=O)c2ccccc21)c1ccccc1 (configuration not stated),.,.,.,.,1.0,0.4,.,.,
COC(=O)C1=C(c2c(C)noc2C)C[C@@H]2CC[C@H]1N2C(=O)NCCO,-2.3,0.9,75.0*,-1.0,-0.7,3.5,-2.6,93.8,
O=C1NCN(c2ccccc2)C12CCN(C(c1cccc3ccccc13)c1nnnn1C1CCCCC1)CC2 (configuration not stated),.,27.9,.,2.0,4.3,1.8,.,.,
CCOP(=O)(NC(C)C)Oc1ccc(SC)c(C)c1 (configuration not stated),-8.1,-1.7,.,-2.1,-1.6,-2.5,.,.,
COc1ccc(-c2nc3ccccc3c(=O)n2-c2ccc(OC)cc2)cc1,-7.1,-0.7,0.0,4.5,-0.6,5.0,.,.,
O=C1NC(=O)N(Cc2ccccc2)C(=O)/C1=C\C=C\c1ccco1,-0.8,45.1,17.0,4.1,2.6,15.0,.,.,
Cc1cccc(C)c1-n1nnnc1C(c1cccc2ccccc12)N1CCC2(CC1)C(=O)NCN2c1ccccc1 (configuration not stated),.,5.2,.,4.9,2.7,3.0,.,.,
Cc1cccc(N2C(=O)/C(=C/c3ccc(CN(CCC#N)S(C)(=O)=O)o3)C(=O)NC2=S)c1,25.7,58.4*,6.0,3.1,3.6,25.1,.,.,
c1ccc(C(c2ccccc2)c2ccncc2)cc1,0.0,-0.1,.,-3.1,0.2,4.7,.,.,
Cc1ccc(OCCn2cccc2/C=C2/C(=O)NC(=O)N(Cc3ccco3)C2=O)cc1,4.5,60.6*,2.0,4.0,3.4,16.9,3.5,94.0,
Cc1nc2c(=O)n(C)c(=O)nc-2n(C)n1,0.0,128.4*,41.0*,78.6*,73.3*,29.2,62.5*,92.3,Aptamer quench 1=7.6
CCOC(=O)c1c(/N=C/c2c(O)n(-c3ccccc3F)c(=S)[nH]c2=O)sc2c1CCCC2,-3.3,-2.3,54.0*,-0.9,0.7,-2.9,21.3,106.0,
Cc1ccccc1OP(N)(=O)Oc1ccccc1C,-6.2,-4.3,52.0*,-1.7,-0.3,-0.2,-1.3,99.8,
Cc1ccc(N2C(=O)NC(=O)/C(=C\c3cc(C)n(-c4cc(C(=O)O)cc(C(=O)O)c4)c3C)C2=O)cc1,51.0*,40.8,5.0,5.2,-1.4,12.5,.,.,
C=CCOC(=O)C1C(C(=O)O)C2(Cl)C(Cl)=C(Cl)C1(Cl)C2(Cl)Cl (configuration not stated),-5.0,-2.7,.,0.8,-2.3,9.7,.,.,
O=c1[nH]c(CN2CCNCC2)nc2ccccc12,-1.6,-9.9,1.0,0.2,1.1,2.0,.,.,GRK2 CP2=i;FAM quench CP2=101.0
O=C1c2cccc3cccc(c23)C(=O)N1/N=C/c1c(O)n(-c2ccccc2)c(=O)[nH]c1=O,4.0,6.2,62.0*,-1.0,0.3,-31.1,8.4,97.5,
CCCN(CC1CC1)CC(O)c1ccccc1 (configuration not stated),-5.7,0.4,1.0,0.0,-1.1,8.9,.,.,
CCN(CC)S(=O)(=O)c1ccc(N=Cc2c(O)n(-c3ccccc3)c(=O)[nH]c2=O)cc1,2.9,-2.4,5.0,2.2,0.3,2.1,.,.,
O=C1C(=O)c2cccc3cccc1c23,-5.5,-13.5,2.0,-2.4,-2.4,-19.9,.,.,
CCOC(=O)c1c(/N=C/c2c(O)n(-c3ccc(F)cc3)c(=S)[nH]c2=O)sc2c1CCCC2,-7.7,0.4,8.0,2.7,-0.5,0.1,.,.,
O=c1c2ccccc2nc(/C=C\c2ccccc2[N+](=O)[O-])n1-c1ccccc1O,0.9,-2.6,45.0*,2.4,2.1,-7.9,-3.3,116.2,
O=C1NC(=O)N(Cc2ccco2)C(=O)/C1=C/C=C/c1ccco1,81.1*,97.4*,0.0,40.2*,23.0,92.3*,20.1,94.7,
SMILES,Scp1 inh,DNMT1 block,GRK2 inh,STEP block,LMPTP inh,SUMO1-SIM PPI,GRK2 CP1,FAM quench CP1,others
CC1(O)CCN2C(=O)CCc3cccc1c32 (configuration not stated),-7.5,2.2,41.0*,1.4,2.0,-12.0,-3.7,102.6,
O=C(C(=C1N(Cc2ccc(Cl)nc2)CCN1Cc1ccc(Cl)nc1)[N+](=O)[O-])C(Cl)Cl,-1.1,3.4,44.0*,-0.1,-0.9,-3.8,.,.,
CCOC(=O)C1CCN(/C=C2/C(=O)NC(=O)N(Cc3ccco3)C2=O)CC1,66.2*,28.6,82.0*,5.9,1.9,10.8,35.1,97.8,
Nc1ncnc2c1ncn2[C@@H]1O[C@H](COP(=O)(O)CP(=O)(O)O)[C@@H](O)[C@H]1O,-11.7,2.0,.,-0.5,-2.1,1.3,.,.,
COc1ccc(/C=C2/C(=O)NC(=O)N(Cc3ccco3)C2=O)cc1,.,.,82.0*,.,.,.,.,.,
O=C(O)CC1OCC=C2CN3CCC45C6=CC(=O)C(=O)C([N+](=O)[O-])=C6NC4C1C2CC35 (configuration not stated),20.6,58.2*,2.0,17.5,14.6,30.3,.,.,
CCNC(=O)[C@H]1O[C@@H](n2cnc3c(N)ncnc32)[C@H](O)[C@@H]1O,-6.3,0.5,30.0,-0.9,-0.2,-1.0,0.2,101.0,
Cc1ccccc1-n1c(C)cc(/C=C2/C(=O)NC(=O)N(Cc3ccco3)C2=O)c1C,-2.8,29.6,3.0,2.6,1.9,1.1,.,.,

# Screening results deposited in PubChem BioAssay by several laboratories.
